From ChEMBL document CHEMBL2057182, “Synthesis and biological evaluation of α-methylidene-δ-lactones with 3,4-dihydrocoumarin skeleton” (Bioorg Med Chem, 2012)
In brackets after ≈: the same amount, converted by molar mass.

How the values were obtained:
MCF7 = experiment: Cytotoxicity against human MCF7 cells after 48 hrs by MTT assay; type: functional, cell-based; conditions: MCF7, 48 h
Method in brief: (§1)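 ECACC cells; leukemias in RPMI 1640, MCF-7 and HT-29 in DMEM, each with 10% heat-inactivated FBS plus penicillin/streptomycin, 37 °C, 5% CO2. 8 × 10^3 cells/well seeded, compounds added after 24 h at 10^-7 to 10^-3 M (DMSO diluted in medium) for 48 h. MTT 2 h, formazan dissolved in DMSO, A560 against untreated control. IC50 from concentration–response curves, mean ± SD of at least three experiments.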

HL-60 = experiment: Cytotoxicity against human HL60 cells after 48 hrs by MTT assay; type: functional, cell-based; conditions: HL-60, 48 h; method in brief: as §1
NALM-6 = experiment: Cytotoxicity against human NALM6 cells after 48 hrs by MTT assay; type: functional, cell-based; conditions: NALM-6, 48 h; method in brief: as §1
HT-29 = experiment: Cytotoxicity against human HT-29 cells after 48 hrs by MTT assay; type: functional, cell-based; conditions: HT-29, 48 h; method in brief: as §1
HUVEC = experiment: Cytotoxicity against human HUVEC cells after 48 hrs by MTT assay; type: cell-based
Method in brief: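 HUVECs cultured as the supplier directs, used at passages 3–8, 37 °C, 5% CO2. Seeded at 8 × 10^3/well, treated after 24 h with compounds at 10^-7 to 10^-3 M (DMSO diluted in complete medium) for 48 h. MTT 2 h, DMSO-solubilized formazan read at 560 nm against untreated cells. IC50 from concentration–response curves, at least three experiments.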

[1] = Therapeutic index ratio of IC50 for human HUVEC cells to IC50 for human HL60 cells; type: cell-based; conditions: HUVEC cells versus HL60 cells
[2] = Therapeutic index ratio of IC50 for human HUVEC cells to IC50 for human MCF7 cells; type: cell-based; conditions: HUVEC cells versus MCF7 cells, read-out: Ratio IC50
Candida albicans = experiment: Antifungal activity against Candida albicans ATCC 10231 after 24 hrs by broth microdilution assay; type: functional; conditions: ATCC 10231, 24 h
Method in brief: (§2)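 MIC by broth microdilution per CLSI, compounds from 20.0 mg/mL DMSO stocks tested at 3.125–400.0 µg/mL (eight twofold dilutions) in Mueller-Hinton broth or RPMI-1640. MIC is the concentration that inhibits growth during 24 h culture, turbidity equal to blank A600 (0.06). Highest final DMSO 2.0%.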

Pseudomonas aeruginosa = experiment: Antibacterial activity against Pseudomonas aeruginosa NCTC 6749 after 24 hrs by broth microdilution assay; type: functional; conditions: NCTC 6749, 24 h; method in brief: as §2
Escherichia coli = experiment: Antibacterial activity against Escherichia coli NCTC 8196 after 24 hrs by broth microdilution assay; type: functional; conditions: NCTC 8196, 24 h; method in brief: as §2
[3] = Therapeutic index ratio of IC50 for human HUVEC cells to IC50 for human NALM6 cells; type: cell-based; conditions: HUVEC cells versus NALM6 cells, read-out: Ratio IC50
Staphylococcus aureus [4] = experiment: Antibacterial activity against methicillin-resistant Staphylococcus aureus D5 patient isolate after 24 hrs by broth microdilution assay; type: functional; conditions: D5, 24 h
Method in brief: (§3)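 Broth microdilution in Mueller-Hinton broth, compounds from 20.0 mg/mL DMSO stocks tested over 3.125–400.0 µg/mL (eight twofold dilutions), DMSO at most 2.0% final. MIC is the lowest concentration inhibiting growth over 24 h culture, with turbidity equal to the A600 of a medium blank (0.06). Run under CLSI guidance with ATCC quality-control strains.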

Staphylococcus aureus [5] = experiment: Antibacterial activity against methicillin-resistant Staphylococcus aureus A7 patient isolate after 24 hrs by broth microdilution assay; type: functional; conditions: A7, 24 h; method in brief: as §3
Staphylococcus aureus [6] = experiment: Antibacterial activity against methicillin-resistant Staphylococcus aureus A7 patient isolate incubated for 24 hrs followed by washout measured after 24 hrs by broth microdilution assay; type: functional; conditions: A7, 24 h
Method in brief: (§4)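 MBC: after the 24 h broth microdilution MIC run (3.125–400.0 µg/mL in Mueller-Hinton broth, DMSO at most 2.0%), 10 µL from the MIC, 2× MIC and 4× MIC wells was subcultured into compound-free broth for 24 h. MBC is the lowest concentration with no visible growth, i.e. at least 99.9% kill of the original inoculum; bactericidal if MBC is at most 4× MIC.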

Staphylococcus aureus [7] = experiment: Antibacterial activity against methicillin-resistant Staphylococcus aureus D5 patient isolate incubated for 24 hrs followed by washout measured after 24 hrs by broth microdilution assay; type: functional; conditions: D5, 24 h; method in brief: as §4
Enterococcus faecalis = experiment: Antibacterial activity against Enterococcus faecalis ATCC 29212 after 24 hrs by broth microdilution assay; type: functional; conditions: ATCC 29212, 24 h; method in brief: as §2
Staphylococcus aureus [8] = experiment: Antibacterial activity against methicillin-sensitive Staphylococcus aureus ATCC 29213 incubated for 24 hrs followed by washout measured after 24 hrs by broth microdilution assay; type: functional; conditions: ATCC 29213, 24 h; method in brief: as §4
Staphylococcus aureus [9] = experiment: Antibacterial activity against methicillin-resistant Staphylococcus aureus A3 patient isolate incubated for 24 hrs followed by washout measured after 24 hrs by broth microdilution assay; type: functional; conditions: A3, 24 h; method in brief: as §4
Staphylococcus aureus [10] = experiment: Antibacterial activity against methicillin-resistant Staphylococcus aureus A3 patient isolate after 24 hrs by broth microdilution assay; type: functional; conditions: A3, 24 h; method in brief: as §3
Staphylococcus aureus [11] = experiment: Antibacterial activity against methicillin-sensitive Staphylococcus aureus ATCC 29213 after 24 hrs by broth microdilution assay; type: functional; conditions: ATCC 29213, 24 h; method in brief: as §3

Row | Structure (SMILES) | IC50 (MCF7) [µM] | IC50 (HL-60) [µM] | IC50 (NALM-6) [µM] | IC50 (HT-29) [µM] | IC50 (HUVEC) [µM] | further results
1 | C=C1C(=O)Oc2cc3c(cc2C1C)OCO3 (centres undefined) | 40.9 | 59.4 | 60.7 | 38.4 | – | –
2 | C=C1C(=O)Oc2cc3c(cc2C1C(C)C)OCO3 (centres undefined) | 0.87 | 3.3 | 0.7 | 1.5 | – | –
3 | C=C1C(=O)Oc2cc3c(cc2C1CCCC)OCO3 (centres undefined) | 0.54 | 0.75 | 0.6 | 1.8 | – | –
4 | C=C1C(=O)Oc2cc(OC)cc(OC)c2C1CCCC (centres undefined) | 3.3 | 3.4 | 4.6 | 5.2 | – | –
5 | C=C1C(=O)Oc2ccc3ccccc3c2C1C(C)C (centres undefined) | 0.48 | 0.7 | 0.72 | 2.67 | 4.03 | selectivity ratio [1]: 5.8; selectivity ratio [2]: 8; MIC (Candida albicans): > 400 µg/mL; MIC (Pseudomonas aeruginosa): > 400 µg/mL; MIC (Escherichia coli): > 400 µg/mL; selectivity ratio [3]: 5.6
6 | C=C1C(=O)Oc2cc(OC)ccc2C1C(C)C (centres undefined) | 0.87 | 0.56 | 0.85 | 1.7 | 3.12 | selectivity ratio [1]: 5.6; selectivity ratio [2]: 4; MIC (Candida albicans): > 400 µg/mL; MIC (Pseudomonas aeruginosa): > 400 µg/mL; MIC (Escherichia coli): > 400 µg/mL; selectivity ratio [3]: 4
7 | C=C1C(=O)Oc2cc(OC)ccc2C1CCCC (centres undefined) | 7.1 | 5.4 | 6.2 | 10.2 | 5.1 | MIC (Staphylococcus aureus [4]): 50 µg/mL (≈ 203 µM); MIC (Staphylococcus aureus [5]): 50 µg/mL (≈ 203 µM); MBC (Staphylococcus aureus [6]): 100 µg/mL (≈ 406 µM); MIC (Candida albicans): > 400 µg/mL; MBC (Staphylococcus aureus [7]): 200 µg/mL (≈ 812 µM); MIC (Pseudomonas aeruginosa): > 400 µg/mL; MIC (Enterococcus faecalis): 200 µg/mL (≈ 812 µM); MIC (Escherichia coli): > 400 µg/mL; MBC (Staphylococcus aureus [8]): 100 µg/mL (≈ 406 µM); MBC (Staphylococcus aureus [9]): 100 µg/mL (≈ 406 µM); MIC (Staphylococcus aureus [10]): 50 µg/mL (≈ 203 µM); MIC (Staphylococcus aureus [11]): 50 µg/mL (≈ 203 µM)
8 | C=CC1C(=C)C(=O)Oc2cc(OC)cc(OC)c21 (centres undefined) | 6.2 | 8.4 | 9.3 | 5.9 | – | –
9 | C=CC1C(=C)C(=O)Oc2ccc3ccccc3c21 (centres undefined) | 4.7 | 5.7 | 6 | 9.7 | 6.1 | –
10 | C=CC1C(=C)C(=O)Oc2ccc3ccc(O)cc3c21 (centres undefined) | 4.8 | 3.43 | 0.79 | 6.5 | – | –
11 | C=C1C(=O)Oc2ccc3ccc(O)cc3c2C1C (centres undefined) | 6.22 | 5.81 | 5.77 | 4.3 | – | –
12 | C=C1C(=O)Oc2ccc3ccc(O)cc3c2C1C(C)C (centres undefined) | 0.36 | 0.58 | 0.59 | 0.49 | – | –
13 | C=C1C(=O)Oc2ccc3ccccc3c2C1C (centres undefined) | 5.17 | 4.8 | 5.5 | 7.26 | 6.69 | –
14 | C=CC1C(=C)C(=O)Oc2cc(OC)ccc21 (centres undefined) | 62 | 51.7 | 56.6 | 42 | 57.3 | –
15 | C=C1C(=O)Oc2cc(OC)ccc2C1C (centres undefined) | 73 | 54.5 | 53.6 | 70 | 57.4 | –
16 | C=C1C(=O)Oc2ccc3ccc(O)cc3c2C1CCCC (centres undefined) | 1.88 | 0.62 | 0.56 | 1.73 | – | –
17 | C=C1C(=O)Oc2ccc3ccccc3c2C1CCCC (centres undefined) | 2.75 | 0.72 | 2.1 | 2.9 | 3.83 | MIC (Staphylococcus aureus [4]): 3.12 µg/mL (≈ 11.7 µM); MIC (Staphylococcus aureus [5]): 6.25 µg/mL (≈ 23.5 µM); MBC (Staphylococcus aureus [6]): 6.25 µg/mL (≈ 23.5 µM); MIC (Candida albicans): > 400 µg/mL; MBC (Staphylococcus aureus [7]): 6.25 µg/mL (≈ 23.5 µM); MIC (Pseudomonas aeruginosa): > 400 µg/mL; MIC (Enterococcus faecalis): 25 µg/mL (≈ 93.9 µM); MIC (Escherichia coli): > 400 µg/mL; MBC (Staphylococcus aureus [8]): 12.5 µg/mL (≈ 46.9 µM); MBC (Staphylococcus aureus [9]): 6.25 µg/mL (≈ 23.5 µM); MIC (Staphylococcus aureus [10]): 3.12 µg/mL (≈ 11.7 µM); MIC (Staphylococcus aureus [11]): 6.25 µg/mL (≈ 23.5 µM)
18 | C=C1C(=O)Oc2cc(OC)cc(OC)c2C1C (centres undefined) | 4.1 | 5.2 | 6 | 7.2 | – | –
19 | C=CC1C(=C)C(=O)Oc2cc3c(cc21)OCO3 (centres undefined) | 9.8 | 7.85 | 7.82 | 6.2 | – | –
20 | C=C1C(=O)Oc2cc(OC)cc(OC)c2C1C(C)C (centres undefined) | 2.1 | 1.3 | 3 | 2.2 | – | –
